Assay [1] can be described thus: The amount of iron absorbed by the treated animals at postdrug dosage of 300(umol/kg) (route per oral)using 40% cremophore as vehical in Cebus monkeys. The assay is classed as functional. A digest of the protocol: (§1)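 Iron-overloaded Cebus monkeys were kept in metabolic cages on a low-iron liquid diet starting 7 days before dosing, fed by body weight with intake monitored, and fasted 24 h before dosing. They were sedated with ketamine (7–10 mg/kg im) plus scopolamine (0.04–0.07 mg/kg im). Urine and feces were collected every 24 h over days 1–3 and iron measured by flame AA. Iron balance = dietary intake − (urinary + fecal iron).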

Assay [2] is described as follows: The amount of iron absorbed by the treated animals at postdrug dosage of 300(umol/kg) (route sub cutaneous) using 40% cremophore as vehical in Cebus monkeys. The format is functional. A digest of the protocol: as §1
The nature of assay [3]: The amount of iron absorbed by the untreated over a period of 3 days animals at prodrug dosage of 300(umol/kg) (route per oral)using 40% cremophore as vehical in Cebus monkeys. The format is functional. A digest of the protocol: (§2)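 Baseline period in iron-overloaded Cebus monkeys housed in metabolic cages on a low-iron liquid diet begun 7 days before dosing, fed by body weight with intake monitored. Iron intake and output were measured over the 3 days before drug administration (day −2 to day 0). Urine and feces were collected at 24-h intervals and iron determined by flame atomic absorption. Net balance = intake − (urinary + fecal iron).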

Assay [4] can be described thus: The amount of iron absorbed by the untreated over a period of 3 days animals at prodrug dosage of 300(umol/kg) (route sub cutaneous) using 40% cremophore as vehical in Cebus monkeys. The format is functional. A digest of the protocol: as §2
Assay [5] can be described thus: The amount of iron absorbed by the treated animals at postdrug dosage of 150(umol/kg) (route sc)using distill water as vehical. The format is functional, Cercopithecidae. A digest of the protocol:
as §1

Assay [6] is described as follows: The amount of iron absorbed by the untreated over a period of 3 days animals at prodrug dosage of 150(umol/kg) (route sc)using distill water as vehical. The assay is classed as functional, Cercopithecidae. A digest of the protocol: as §2
A short description of assay [7]: The amount of iron absorbed by the treated animals at postdrug dosage of 150(umol/kg) (route per oral)using 40% cremophore as vehical in Cebus monkeys. The assay is classed as functional. Put shortly:
as §1

A short description of assay [8]: The amount of iron absorbed by the untreated over a period of 3 days animals at prodrug dosage of 150(umol/kg) (route per oral)using 40% cremophore as vehical in Cebus monkeys. The assay is classed as functional. Put shortly:
as §2

For the compound `O=C(O)[C@@H]1CSC(c2cc3ccccc3cc2O)=N1`, the Postdrug in assay [1] was determined as 49 µg/kg; in assay [2] it was 120 µg/kg. The Predrug in assay [3] worked out at 118 µg/kg; in assay [4] it was 80 µg/kg.

`O=C(O)[C@H]1CSC(c2cc3ccccc3cc2O)=N1`: the figures for the Postdrug in assay [1] and in assay [2] were -162 µg/kg and 156 µg/kg, respectively. Besides, the figures for the Predrug in assay [3] and in assay [4] were 25 µg/kg and 164 µg/kg, respectively.

For the compound `O=C(O)[C@@H]1CSC(c2c(O)ccc3ccccc23)=N1`, the Postdrug in assay [1] is 63 µg/kg; in assay [2] it was -9 µg/kg. The Predrug in assay [3] came to 54 µg/kg; in assay [4], 26 µg/kg.

`O=C(O)[C@H]1CSC(c2c(O)ccc3ccccc23)=N1` came in with a Postdrug in assay [1] of 381 µg/kg. Besides, the Predrug in assay [3] is 358 µg/kg.

Take `CC(=O)N(O)CCCCCNC(=O)CCC(=O)N(O)CCCCCNC(=O)CCC(=O)N(O)CCCCCN` [DEFEROXAMINE]: the Postdrug in assay [5] amounted to 245 µg/kg. The Predrug in assay [6] was found to be 217 µg/kg.

On to `C[C@]1(C(=O)O)CSC(c2ncccc2O)=N1` [DESFERRITHIOCIN], for which the Postdrug in assay [7] was -500 µg/kg. In addition, the Predrug in assay [8] turned out to be 230 µg/kg.

For the origin of these results see ChEMBL document CHEMBL1129547, “Synthesis and biological evaluation of naphthyldesferrithiocin iron chelators” (1996).
